# Legend:
# [1] = Inhibition of apamin-sensitive SK channel
# [2] = target: Small conductance calcium-activated potassium channel protein 2 (Homo sapiens, UniProt Q9H2S1); assay: Inhibition of SK2 expressed in CHO FlipIn cells by whole cell patch-clamp assay; type: cell-based
# [3] = target: T1, 5-hydroxytryptamine receptor 1A (Homo sapiens) (UniProt P08908); assay: Inhibition of 5HT1A receptor at 10 uM
# T1 sequence (whole entry): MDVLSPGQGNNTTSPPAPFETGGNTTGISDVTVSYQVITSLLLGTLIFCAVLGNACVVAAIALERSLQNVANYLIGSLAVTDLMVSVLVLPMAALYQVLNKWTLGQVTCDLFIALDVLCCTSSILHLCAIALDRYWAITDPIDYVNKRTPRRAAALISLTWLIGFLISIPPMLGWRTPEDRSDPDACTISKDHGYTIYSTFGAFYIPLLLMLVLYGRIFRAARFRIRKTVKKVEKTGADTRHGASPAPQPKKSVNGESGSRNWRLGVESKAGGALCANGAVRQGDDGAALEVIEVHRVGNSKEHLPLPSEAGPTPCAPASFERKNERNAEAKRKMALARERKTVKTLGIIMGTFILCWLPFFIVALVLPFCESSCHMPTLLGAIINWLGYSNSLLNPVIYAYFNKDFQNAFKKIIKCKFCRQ
# [4] = Dissociation constant, pKa at pH 1.8 to 2.0; type: physicochemical
# How it was run: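 pKa by potentiometric titration on a Sirius PCA200 analyser; at least three aqueous solutions titrated; sample acidified to pH 1.8–2.0 with 0.5 M aqueous HCl, then titrated with 0.5 M aqueous KOH to pH 12.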
# [5] = Lipophilicity, log P of the compound; type: physicochemical; conditions: octanol/water
# How it was run: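 logP by potentiometric titration on a Sirius PCA200 analyser; at least three titrations at different phase volume ratios, mean logP reported; sample acidified to pH 1.8–2.0 with 0.5 M HCl, titrated with 0.5 M KOH to pH 12.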
# [6] = target: Small conductance calcium-activated potassium channel protein 3 (Homo sapiens, UniProt Q9UGI6); assay: Inhibition of SK3 expressed in CHO FlipIn cells by whole cell patch-clamp assay; type: cell-based
# [7] = target: Histamine H3 receptor (Homo sapiens) (UniProt Q9Y5N1); assay: Inhibition of histamine H3 receptor at 10 uM
# [8] = Inhibition of apamin-sensitive SK channel at 10 uM
# [9] = Inhibition of sigma 2 receptor at 10 uM
# [10] = Inhibition of L-type calcium channel at 10 uM
# [11] = target: D(2) dopamine receptor (Homo sapiens) (UniProt P14416); assay: Inhibition of dopamine D2 receptor at 10 uM
# [12] = target: Small conductance calcium-activated potassium channel protein 1 (Homo sapiens, UniProt Q92952); assay: Inhibition of SK1 expressed in CHO FlipIn cells by whole cell patch-clamp assay; type: cell-based
# How it was run: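 Whole-cell patch clamp on CHO FlipIn cells stably transfected with SK1, grown in Ham's F-12 with 10% calf serum, streptomycin/penicillin and hygromycin-B. Pipette solution (mM): KCl 130, EGTA 10, CaCl2 8.751, MgCl2 1.08, Hepes 10 ([…]), pH 7.2. K+ currents at −50 mV; percent inhibition at increasing concentrations, normalised to full block by 100 µM N-methyl-laudanosine.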
# Histamine H3 receptor (Homo sapiens), sequence (Q9Y5N1 whole entry): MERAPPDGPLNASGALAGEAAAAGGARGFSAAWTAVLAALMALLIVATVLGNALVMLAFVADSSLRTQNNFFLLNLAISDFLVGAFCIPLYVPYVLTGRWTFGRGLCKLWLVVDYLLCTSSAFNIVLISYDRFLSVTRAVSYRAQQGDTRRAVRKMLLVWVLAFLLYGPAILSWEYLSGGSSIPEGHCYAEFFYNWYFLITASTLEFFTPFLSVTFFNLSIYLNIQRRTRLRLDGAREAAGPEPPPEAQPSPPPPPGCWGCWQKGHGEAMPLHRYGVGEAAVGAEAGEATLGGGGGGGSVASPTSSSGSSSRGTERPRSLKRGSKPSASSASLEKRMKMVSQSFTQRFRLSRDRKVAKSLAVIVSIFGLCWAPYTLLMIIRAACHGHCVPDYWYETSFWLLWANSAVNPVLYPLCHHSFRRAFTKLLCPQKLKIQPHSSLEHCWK
# Small conductance calcium-activated potassium channel protein 2, sequence (Q9H2S1 whole entry): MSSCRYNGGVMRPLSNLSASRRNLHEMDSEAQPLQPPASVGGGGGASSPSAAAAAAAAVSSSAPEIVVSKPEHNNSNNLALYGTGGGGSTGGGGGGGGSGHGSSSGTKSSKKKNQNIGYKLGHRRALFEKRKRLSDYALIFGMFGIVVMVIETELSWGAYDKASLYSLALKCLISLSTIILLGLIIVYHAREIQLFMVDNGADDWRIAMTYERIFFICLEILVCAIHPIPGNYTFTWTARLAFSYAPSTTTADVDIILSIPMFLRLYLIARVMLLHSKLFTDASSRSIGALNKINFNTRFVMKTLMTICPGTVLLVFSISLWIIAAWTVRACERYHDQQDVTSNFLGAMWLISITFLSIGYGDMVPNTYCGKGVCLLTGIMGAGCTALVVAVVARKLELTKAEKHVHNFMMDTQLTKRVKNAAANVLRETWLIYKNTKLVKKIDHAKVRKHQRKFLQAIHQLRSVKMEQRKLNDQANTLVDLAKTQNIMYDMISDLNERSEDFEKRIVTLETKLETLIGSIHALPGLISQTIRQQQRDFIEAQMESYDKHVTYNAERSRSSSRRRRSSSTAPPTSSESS
# D(2) dopamine receptor (Homo sapiens), sequence (P14416 whole entry): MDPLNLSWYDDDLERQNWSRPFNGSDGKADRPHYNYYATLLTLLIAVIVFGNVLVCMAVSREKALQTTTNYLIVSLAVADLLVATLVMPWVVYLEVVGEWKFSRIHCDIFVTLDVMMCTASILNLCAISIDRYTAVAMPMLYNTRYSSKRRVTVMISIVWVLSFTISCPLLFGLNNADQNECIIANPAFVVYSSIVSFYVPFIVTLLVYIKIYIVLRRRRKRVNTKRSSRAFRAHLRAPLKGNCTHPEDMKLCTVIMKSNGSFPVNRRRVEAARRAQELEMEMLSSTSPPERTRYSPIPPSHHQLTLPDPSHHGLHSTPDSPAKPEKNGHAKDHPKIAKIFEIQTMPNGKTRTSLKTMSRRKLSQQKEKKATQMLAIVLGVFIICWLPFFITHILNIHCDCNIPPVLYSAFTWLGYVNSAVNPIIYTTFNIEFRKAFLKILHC
# Small conductance calcium-activated potassium channel protein 3, sequence (Q9UGI6 whole entry): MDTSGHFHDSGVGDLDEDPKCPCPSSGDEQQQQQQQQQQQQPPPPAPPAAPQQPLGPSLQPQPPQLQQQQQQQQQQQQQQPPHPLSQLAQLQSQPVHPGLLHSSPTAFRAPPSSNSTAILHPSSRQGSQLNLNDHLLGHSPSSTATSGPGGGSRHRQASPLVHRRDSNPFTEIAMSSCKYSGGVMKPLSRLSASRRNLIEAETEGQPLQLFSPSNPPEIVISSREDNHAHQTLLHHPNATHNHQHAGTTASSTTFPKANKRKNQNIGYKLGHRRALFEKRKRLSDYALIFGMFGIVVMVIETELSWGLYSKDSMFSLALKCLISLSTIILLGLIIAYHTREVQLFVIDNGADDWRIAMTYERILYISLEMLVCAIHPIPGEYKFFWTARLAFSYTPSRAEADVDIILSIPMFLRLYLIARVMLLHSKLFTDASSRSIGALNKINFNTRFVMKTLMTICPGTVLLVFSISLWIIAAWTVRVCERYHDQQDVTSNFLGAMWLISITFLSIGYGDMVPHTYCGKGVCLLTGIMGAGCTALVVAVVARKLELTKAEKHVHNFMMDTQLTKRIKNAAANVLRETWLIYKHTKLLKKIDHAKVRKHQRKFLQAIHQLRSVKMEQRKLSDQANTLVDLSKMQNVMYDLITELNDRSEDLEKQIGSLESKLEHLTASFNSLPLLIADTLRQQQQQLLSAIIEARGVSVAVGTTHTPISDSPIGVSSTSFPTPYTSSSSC
# Small conductance calcium-activated potassium channel protein 1, sequence (Q92952 whole entry): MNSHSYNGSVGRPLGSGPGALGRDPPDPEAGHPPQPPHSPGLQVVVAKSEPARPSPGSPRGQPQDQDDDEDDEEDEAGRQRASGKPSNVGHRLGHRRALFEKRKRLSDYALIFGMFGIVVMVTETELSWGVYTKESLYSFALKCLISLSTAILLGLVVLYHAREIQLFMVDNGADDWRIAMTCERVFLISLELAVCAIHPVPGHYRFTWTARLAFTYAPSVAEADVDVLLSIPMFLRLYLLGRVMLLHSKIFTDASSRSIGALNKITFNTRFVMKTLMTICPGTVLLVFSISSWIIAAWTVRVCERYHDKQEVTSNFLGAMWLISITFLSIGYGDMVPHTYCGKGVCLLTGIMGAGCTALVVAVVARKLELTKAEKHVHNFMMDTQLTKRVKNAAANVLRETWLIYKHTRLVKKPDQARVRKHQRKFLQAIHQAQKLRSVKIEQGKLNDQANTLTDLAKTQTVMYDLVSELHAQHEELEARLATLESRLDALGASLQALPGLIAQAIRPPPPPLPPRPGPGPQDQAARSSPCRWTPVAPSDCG
smiles,measurement,setting,value
COc1cc2c(cc1OC)[C@@H](CCC[C@@H]1c3cc(OC)c(OC)cc3CCN1C)N(C)CC2,Ki,[1],1880 nM
COc1ccc(CC2c3cc(OC)c(OC)cc3CCN2C)cc1OC (configuration not stated) [LAUDANOSINE],Ki,[1],30000 nM
COc1cc2c(cc1OC)[C@H](CCC[C@H]1c3cc(OC)c(OC)cc3CCN1C)N(C)CC2,IC50,[2],2600 nM
same,inhibition,[3],39%
same,pKa,[4],8.1
same,logP,[5],2.9
same,IC50,[6],3000 nM
same,inhibition,[7],37%
same,inhibition,[8],61%
same,inhibition,[9],39%
same,inhibition,[10],36%
same,inhibition,[11],31%
same,IC50,[12],3800 nM
same,Ki,[1],293 nM
COc1ccc(C[C@H]2c3cc(OC)c(OC)cc3CC[N+]2(C)C)cc1OC [LAUDANOSINE METHIODIDE],Ki,[1],1600 nM
COc1cc2c(cc1OC)[C@@H](CCC[C@H]1c3cc(OC)c(OC)cc3CCN1C)N(C)CC2,Ki,[1],1420 nM
Cc1cc(N)c2ccccc2[n+]1CCCCCCCCCC[n+]1c(C)cc(N)c2ccccc21 [DEQUALINIUM CHLORIDE],Ki,[1],221 nM
